Source: ChEMBL document CHEMBL3588853, “Synthesis, biological evaluation, and molecular docking studies of novel 1-benzene acyl-2-(1-methylindol-3-yl)-benzimidazole derivatives as potential tubulin polymerization inhibitors” (Eur J Med Chem, 2015)

Assays:
A549 [1] = test: Induction of apoptosis in human A549 cells assessed as viable cells at 2 uM after 24 hrs by annexin V/PI double staining FACScalibur flow cytometry (reference value: 99%); format: functional; details: A549, 24 h, read-out: Activity
A549 [2] = test: Induction of cell cycle arrest in human A549 cells assessed as accumulation at SubG0 phase at 5 uM after 24 hrs by propidium iodide staining based flow cytometric analysis (reference value: 0%); format: functional
A549 [3] = test: Induction of apoptosis in human A549 cells assessed as viable cells at 5 uM after 24 hrs by annexin V/PI double staining FACScalibur flow cytometry (reference value: 99%); format: functional; details: A549, 24 h, read-out: Activity
A549 [4] = test: Growth inhibition of human A549 cells assessed as inhibition of cell proliferation after 24 hrs by MTT assay; format: functional; details: A549, 24 h
In short: (§1)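 Cells seeded at (1–5) × 10^3 per well and grown 12 h at 37 °C. Compounds added at increasing concentrations in medium with 10% FBS for 24 h. MTT dye then added, followed by 3–4 h at 37 °C. Medium discarded, formazan dissolved in DMSO and plate read. GI50 calculated relative to DMSO-treated control wells.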

A549 [5] = test: Induction of cell cycle arrest in human A549 cells assessed as accumulation at G0/G1 phase at 1 uM after 24 hrs by propidium iodide staining based flow cytometric analysis (reference value: 79.11%); format: functional
Tubulin (Bos taurus) = Tubulin (Bos taurus) (UniProt Q6B856+Q862F3); details: at 5 µM
HepG2 = test: Growth inhibition of human HepG2 cells assessed as inhibition of cell proliferation after 24 hrs by MTT assay; format: functional; details: HepG2, 24 h; in short: as §1
A549 [6] = test: Induction of apoptosis in human A549 cells assessed as late apoptotic cells at 2 uM after 24 hrs by annexin V/PI double staining FACScalibur flow cytometry (reference value: 0.406 %); format: functional
A549 [7] = test: Induction of apoptosis in human A549 cells assessed as early apoptotic cells at 5 uM after 24 hrs by annexin V/PI double staining FACScalibur flow cytometry (reference value: 0.061%); format: functional
A549 [8] = test: Induction of cell cycle arrest in human A549 cells assessed as accumulation at G0/G1 phase at 2 uM after 24 hrs by propidium iodide staining based flow cytometric analysis (reference value: 79.11%); format: functional
A549 [9] = test: Induction of cell cycle arrest in human A549 cells assessed as accumulation at G2/M phase at 1 uM after 24 hrs by propidium iodide staining based flow cytometric analysis (reference value: 13.26%); format: functional
A549 [10] = test: Induction of apoptosis in human A549 cells assessed as early apoptotic cells at 1 uM after 24 hrs by annexin V/PI double staining FACScalibur flow cytometry (reference value: 0.061%); format: functional
A549 [11] = test: Induction of apoptosis in human A549 cells assessed as necrotic cells at 2 uM after 24 hrs by annexin V/PI double staining FACScalibur flow cytometry (reference value: 0.529%); format: functional
A549 [12] = test: Induction of cell cycle arrest in human A549 cells assessed as accumulation at S phase at 1 uM after 24 hrs by propidium iodide staining based flow cytometric analysis (reference value: 7.63%); format: functional
A549 [13] = test: Induction of cell cycle arrest in human A549 cells assessed as accumulation at S phase at 5 uM after 24 hrs by propidium iodide staining based flow cytometric analysis (reference value: 7.63%); format: functional
A549 [14] = test: Induction of cell cycle arrest in human A549 cells assessed as accumulation at SubG0 phase at 2 uM after 24 hrs by propidium iodide staining based flow cytometric analysis (reference value: 0%); format: functional
A549 [15] = test: Induction of cell cycle arrest in human A549 cells assessed as accumulation at G2/M phase at 5 uM after 24 hrs by propidium iodide staining based flow cytometric analysis (reference value: 13.26%); format: functional
A549 [16] = test: Induction of apoptosis in human A549 cells assessed as necrotic cells at 1 uM after 24 hrs by annexin V/PI double staining FACScalibur flow cytometry (reference value: 0.529%); format: functional
MCF7 = test: Growth inhibition of human MCF7 cells assessed as inhibition of cell proliferation after 24 hrs by MTT assay; format: functional; details: MCF7, 24 h; in short: as §1
A549 [17] = test: Induction of cell cycle arrest in human A549 cells assessed as accumulation at SubG0 phase at 1 uM after 24 hrs by propidium iodide staining based flow cytometric analysis (reference value: 0%); format: functional
A549 [18] = test: Induction of apoptosis in human A549 cells assessed as viable cells at 1 uM after 24 hrs by annexin V/PI double staining FACScalibur flow cytometry (reference value: 99%); format: functional; details: A549, 24 h, read-out: Activity
A549 [19] = test: Induction of cell cycle arrest in human A549 cells assessed as accumulation at G0/G1 phase at 5 uM after 24 hrs by propidium iodide staining based flow cytometric analysis (reference value: 79.11%); format: functional
A549 [20] = test: Induction of apoptosis in human A549 cells assessed as early apoptotic cells at 2 uM after 24 hrs by annexin V/PI double staining FACScalibur flow cytometry (reference value: 0.061%); format: functional
A549 [21] = test: Induction of apoptosis in human A549 cells assessed as late apoptotic cells at 1 uM after 24 hrs by annexin V/PI double staining FACScalibur flow cytometry (reference value: 0.406 %); format: functional
A549 [22] = test: Induction of cell cycle arrest in human A549 cells assessed as accumulation at G2/M phase at 2 uM after 24 hrs by propidium iodide staining based flow cytometric analysis (reference value: 13.26%); format: functional
A549 [23] = test: Induction of cell cycle arrest in human A549 cells assessed as accumulation at S phase at 2 uM after 24 hrs by propidium iodide staining based flow cytometric analysis (reference value: 7.63%); format: functional
A549 [24] = test: Induction of apoptosis in human A549 cells assessed as late apoptotic cells at 5 uM after 24 hrs by annexin V/PI double staining FACScalibur flow cytometry (reference value: 0.406 %); format: functional
A549 [25] = test: Induction of apoptosis in human A549 cells assessed as necrotic cells at 5 uM after 24 hrs by annexin V/PI double staining FACScalibur flow cytometry (reference value: 0.529%); format: functional
Tubulin = Tubulin (Bos taurus, UniProt Q6B856+Q862F3); test: Inhibition of bovine brain tubulin polymerization extent after 20 mins by turbidimetrically
Tubulin, sequence (Q6B856 whole entry): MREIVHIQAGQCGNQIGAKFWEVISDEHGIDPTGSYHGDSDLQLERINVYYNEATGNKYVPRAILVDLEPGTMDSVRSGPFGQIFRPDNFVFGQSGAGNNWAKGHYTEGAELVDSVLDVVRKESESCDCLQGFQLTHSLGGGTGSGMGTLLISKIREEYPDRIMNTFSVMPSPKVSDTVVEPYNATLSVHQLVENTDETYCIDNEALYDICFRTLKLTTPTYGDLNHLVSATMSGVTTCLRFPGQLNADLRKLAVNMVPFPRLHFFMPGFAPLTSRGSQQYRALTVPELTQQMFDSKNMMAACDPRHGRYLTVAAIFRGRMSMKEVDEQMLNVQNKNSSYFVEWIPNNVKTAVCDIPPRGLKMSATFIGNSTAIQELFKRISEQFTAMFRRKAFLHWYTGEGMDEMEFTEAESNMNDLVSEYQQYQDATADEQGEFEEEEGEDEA
Tubulin, sequence (Q862F3 whole entry): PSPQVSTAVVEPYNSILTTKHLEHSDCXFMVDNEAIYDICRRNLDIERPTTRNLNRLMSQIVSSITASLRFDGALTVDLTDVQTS

COc1ccc2c(c1)c(-c1nc3ccccc3n1C(=O)c1cc(OC)c(OC)c(OC)c1)cn2C
viability at 2 µM (A549 [1]): 77.3% | Activity (A549 [2]): 0% | viability at 5 µM (A549 [3]): 76.2% | GI50 (A549 [4]): 2.4 µM | Activity (A549 [5]): 60.17% | inhibition (Tubulin (Bos taurus)): 96% | GI50 (HepG2): 3.8 µM | Activity (A549 [6]): 5.13% | Activity (A549 [7]): 17.2% | Activity (A549 [8]): 57.42% | Activity (A549 [9]): 27.23% | Activity (A549 [10]): 14.8% | Activity (A549 [11]): 0.543% | Activity (A549 [12]): 12.51% | Activity (A549 [13]): 11.24% | Activity (A549 [14]): 0% | Activity (A549 [15]): 39.46% | Activity (A549 [16]): 0.59% | GI50 (MCF7): 5.1 µM | Activity (A549 [17]): 0% | viability at 1 µM (A549 [18]): 79.8% | Activity (A549 [19]): 49.3% | Activity (A549 [20]): 17% | Activity (A549 [21]): 4.77% | Activity (A549 [22]): 33.21% | Activity (A549 [23]): 12.51% | Activity (A549 [24]): 6.03% | Activity (A549 [25]): 0.595% | IC50 (Tubulin): 1.5 µM
